Measured values: ChEMBL document CHEMBL3108780, “Synthesis, characterization, cytotoxicity and antibacterial activity of an anthracenyl-linked bis(pyrazolyl)methane ligand and its zinc(II) complexes” (Eur J Med Chem, 2014)
In brackets after ≈: the same amount, converted by molar mass.

How the values were obtained:
Escherichia coli = assay: Antibacterial activity against Escherichia coli ATCC 35218 after 24 hrs by MTT assay; assay type: functional; conditions: ATCC 35218, 24 h
Summary of the method: (§1)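 Broth microdilution per CLSI; compounds dissolved in DMSO (stock […]) and serially diluted in sterilized liquid medium (50% v/v DMSO in PBS). Inoculum about 10^5 cfu/mL, incubated 37 °C for 24 h. Growth read colorimetrically with MTT dye, OD at 550 nm; MIC50 determined.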

Pseudomonas putida = assay: Antibacterial activity against Pseudomonas putida ATCC 49128 after 24 hrs by MTT assay; assay type: functional; conditions: ATCC 49128, 24 h; summary of the method: as §1
Staphylococcus aureus = assay: Antibacterial activity against Staphylococcus aureus ATCC 25923 after 24 hrs by MTT assay; assay type: functional; conditions: ATCC 25923, 24 h; summary of the method: as §1
Bacillus spizizenii = assay: Antibacterial activity against Bacillus subtilis ATCC 6633 after 24 hrs by MTT assay; assay type: functional; conditions: ATCC 6633, 24 h; summary of the method: as §1
MDA-MB-435 = assay: Cytotoxicity against human MDA-MB-435 cells after 48 hrs by MTT assay; assay type: functional, cell-based; conditions: MDA-MB-435, 48 h
Summary of the method: (§2)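 Cells seeded at 2 × 10^4 cells/mL, preincubated 24 h at 37 °C, 5% CO2. Compounds from DMSO mother solutions diluted in complete medium (DMSO ≤0.1%), added at pre-set concentrations with 5-fluorouracil and cisplatin as references. 48 h exposure, then MTT (2.5 mg/mL in PBS) 4 h, SDS/isobutanol/HCl solubilisation overnight, OD 570 nm. Triplicate wells, assays repeated ≥3 times; IC50.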

A549 = assay: Cytotoxicity against human A549 cells after 48 hrs by MTT assay; assay type: functional, cell-based; conditions: A549, 48 h; summary of the method: as §2
Huh-7 = assay: Cytotoxicity against human HuH7 cells after 48 hrs by MTT assay; assay type: functional, cell-based; conditions: Huh-7, 48 h; summary of the method: as §2

| Structure (SMILES) | MIC50 (Escherichia coli) [µg/mL] | MIC50 (Pseudomonas putida) [µg/mL] | MIC50 (Staphylococcus aureus) [µg/mL] | MIC50 (Bacillus spizizenii) [µg/mL] | IC50 (MDA-MB-435) [µg/mL] | IC50 (A549) [µg/mL] | IC50 (Huh-7) [µg/mL] |
| --- | --- | --- | --- | --- | --- | --- | --- |
| O=C(N[C@H](CO)[C@H](O)c1ccc([N+](=O)[O-])cc1)C(Cl)Cl [CHLORAMPHENICOL] | 3.04 (≈ 9.41 µM) | 0.182 (≈ 0.563 µM) | 0.499 (≈ 1.54 µM) | 1.25 (≈ 3.88 µM) | – | – | – |
| O=c1[nH]cc(F)c(=O)[nH]1 [FLUOROURACIL] | – | – | – | – | 25.6 (≈ 197 µM) | 24.9 (≈ 191 µM) | 20 (≈ 154 µM) |
| c1ccc2c(C(n3cccn3)n3cccn3)c3ccccc3cc2c1 | 4.8 (≈ 14.8 µM) | 1.54 (≈ 4.76 µM) | 2.13 (≈ 6.57 µM) | 3.26 (≈ 10 µM) | 23.8 (≈ 73.3 µM) | 9.77 (≈ 30.1 µM) | 28 (≈ 86.2 µM) |
